# Measured values taken from ChEMBL document CHEMBL4689842, “EUbOPEN Chemogenomics Library wave 1” (2021).
# What was measured:
# Assay type in all cases: toxicity, cell-based
# [1] = test system: Fibroblast; test: Multiplex assay against human fibroblast
# Method in brief: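 Phenotypes for tubulin, mitochondrial mass and membrane permeability are expressed as per cents of healthy-nucleus cells. Cells were stained live at seeding with Hoechst33342, BioTracker Green Microtubule Cytoskeleton Dye, MitoTracker Red and Annexin V Alexa Fluor 680, then imaged after compound addition on a CQ1 microscope at 37°C and 5% CO2. Machine-learning gating in CellPathfinder separated Hoechst high-intensity objects from normal cells, divided normal cells by nuclear state (healthy, pyknosed, fragmented) and divided pyknosed cells into mitotic or apoptotic.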
# [2] = test system: Fibroblast; test: Incucyte cell viability with human fibroblast; details: 10 µM, compound concentration 10 uM; also: filed as whole numbers so only -1 and 0 and 1 occur
# [3] = test system: U2OS; test: Incucyte cell viability with U2OS; details: human, 10 µM, compound concentration 10 uM; also: filed as whole numbers so only -1 and 0 and 1 occur
# [4] = 12 h, 1 µM, compound concentration 1 uM, replicate 1
# [5] = 12 h, 1 µM, compound concentration 1 uM, replicate 2
# [6] = 12 h, 10 µM, compound concentration 10 uM, replicate 1
# [7] = 12 h, 10 µM, compound concentration 10 uM, replicate 2
# [8] = 24 h, 1 µM, compound concentration 1 uM, replicate 1
# [9] = 24 h, 1 µM, compound concentration 1 uM, replicate 2
# [10] = 24 h, 10 µM, compound concentration 10 uM, replicate 1
# [11] = 24 h, 10 µM, compound concentration 10 uM, replicate 2
# [12] = 6 h, replicate number 1, timepoint 6 hours
# [13] = 12 h, replicate number 1, timepoint 12 hours
# [14] = 12 h, replicate number 2, timepoint 12 hours
# [15] = 18 h, replicate number 1, timepoint 18 hours
# [16] = 24 h, replicate number 1, timepoint 24 hours
# [17] = 24 h, replicate number 2, timepoint 24 hours
structure (smiles),measurement,setting,value
c1ccc2oc(-c3csc(C4CCN(Cc5nc6ncccc6[nH]5)CC4)n3)cc2c1,Population Apoptotic (%),[1]; [4],73%
same,Population Fragmented Nuclei (%),[1]; [4],30%
same,Population Healthy Nuclei (%),[1]; [4],55%
same,Population Hoechst High Intensity Objects (%),[1]; [4],15%
same,Population Membrane Permeable-Phenotype (%),[1]; [4],9%
same,Population Mitochondria Different-Phenotype (%),[1]; [4],10%
same,Population Mitotic Cells (%),[1]; [4],26%
same,Population Normal (%),[1]; [4],85%
same,Population Pyknosed Nuclei (%),[1]; [4],13%
same,Population Tubulin-Different-Phenotype (%),[1]; [4],12%
same,Total Cell Count,[1]; [4],160
same,Population Apoptotic (%),[1]; [5],25%
same,Population Fragmented Nuclei (%),[1]; [5],59%
same,Population Healthy Nuclei (%),[1]; [5],28%
same,Population Hoechst High Intensity Objects (%),[1]; [5],34%
same,Population Membrane Permeable-Phenotype (%),[1]; [5],15%
same,Population Mitochondria Different-Phenotype (%),[1]; [5],5%
same,Population Mitotic Cells (%),[1]; [5],75%
same,Population Normal (%),[1]; [5],65%
same,Population Pyknosed Nuclei (%),[1]; [5],11%
same,Population Tubulin-Different-Phenotype (%),[1]; [5],26%
same,Total Cell Count,[1]; [5],103
same,Population Apoptotic (%),[1]; [6],63%
same,Population Fragmented Nuclei (%),[1]; [6],25%
same,Population Healthy Nuclei (%),[1]; [6],55%
same,Population Hoechst High Intensity Objects (%),[1]; [6],11%
same,Population Membrane Permeable-Phenotype (%),[1]; [6],3%
same,Population Mitochondria Different-Phenotype (%),[1]; [6],1%
same,Population Mitotic Cells (%),[1]; [6],36%
same,Population Normal (%),[1]; [6],88%
same,Population Pyknosed Nuclei (%),[1]; [6],19%
same,Population Tubulin-Different-Phenotype (%),[1]; [6],4%
same,Total Cell Count,[1]; [6],190
same,Population Apoptotic (%),[1]; [7],66%
same,Population Fragmented Nuclei (%),[1]; [7],65%
same,Population Healthy Nuclei (%),[1]; [7],28%
same,Population Hoechst High Intensity Objects (%),[1]; [7],35%
same,Population Membrane Permeable-Phenotype (%),[1]; [7],21%
same,Population Mitochondria Different-Phenotype (%),[1]; [7],0%
same,Population Mitotic Cells (%),[1]; [7],33%
same,Population Normal (%),[1]; [7],64%
same,Population Pyknosed Nuclei (%),[1]; [7],6%
same,Population Tubulin-Different-Phenotype (%),[1]; [7],0%
same,Total Cell Count,[1]; [7],76
same,Population Apoptotic (%),[1]; [8],50%
same,Population Fragmented Nuclei (%),[1]; [8],38%
same,Population Healthy Nuclei (%),[1]; [8],51%
same,Population Hoechst High Intensity Objects (%),[1]; [8],12%
same,Population Membrane Permeable-Phenotype (%),[1]; [8],10%
same,Population Mitochondria Different-Phenotype (%),[1]; [8],4%
same,Population Mitotic Cells (%),[1]; [8],50%
same,Population Normal (%),[1]; [8],87%
same,Population Pyknosed Nuclei (%),[1]; [8],9%
same,Population Tubulin-Different-Phenotype (%),[1]; [8],17%
same,Total Cell Count,[1]; [8],165
same,Population Apoptotic (%),[1]; [9],25%
same,Population Fragmented Nuclei (%),[1]; [9],64%
same,Population Healthy Nuclei (%),[1]; [9],28%
same,Population Hoechst High Intensity Objects (%),[1]; [9],39%
same,Population Membrane Permeable-Phenotype (%),[1]; [9],25%
same,Population Mitochondria Different-Phenotype (%),[1]; [9],0%
same,Population Mitotic Cells (%),[1]; [9],75%
same,Population Normal (%),[1]; [9],60%
same,Population Pyknosed Nuclei (%),[1]; [9],7%
same,Population Tubulin-Different-Phenotype (%),[1]; [9],25%
same,Total Cell Count,[1]; [9],92
same,Population Apoptotic (%),[1]; [10],90%
same,Population Fragmented Nuclei (%),[1]; [10],26%
same,Population Healthy Nuclei (%),[1]; [10],59%
same,Population Hoechst High Intensity Objects (%),[1]; [10],11%
same,Population Membrane Permeable-Phenotype (%),[1]; [10],2%
same,Population Mitochondria Different-Phenotype (%),[1]; [10],0%
same,Population Mitotic Cells (%),[1]; [10],9%
same,Population Normal (%),[1]; [10],88%
same,Population Pyknosed Nuclei (%),[1]; [10],13%
same,Population Tubulin-Different-Phenotype (%),[1]; [10],2%
same,Total Cell Count,[1]; [10],183
same,Population Apoptotic (%),[1]; [11],100%
same,Population Fragmented Nuclei (%),[1]; [11],59%
same,Population Healthy Nuclei (%),[1]; [11],34%
same,Population Hoechst High Intensity Objects (%),[1]; [11],34%
same,Population Membrane Permeable-Phenotype (%),[1]; [11],13%
same,Population Mitochondria Different-Phenotype (%),[1]; [11],6%
same,Population Mitotic Cells (%),[1]; [11],0%
same,Population Normal (%),[1]; [11],65%
same,Population Pyknosed Nuclei (%),[1]; [11],6%
same,Population Tubulin-Different-Phenotype (%),[1]; [11],0%
same,Total Cell Count,[1]; [11],67
same,Growth Rate,[2]; [12],0
same,Growth Rate,[2]; [13],0
same,Growth Rate,[2]; [14],1
same,Growth Rate,[2]; [15],0
same,Growth Rate,"[2]; 18 h, replicate number 2, timepoint 18 hours",1
same,Growth Rate,[2]; [16],0
same,Growth Rate,[2]; [17],1
same,Growth Rate,"[3]; 0 h, replicate number 2, timepoint 0 hours",1
same,Growth Rate,[3]; [12],0
same,Growth Rate,[3]; [13],0
same,Growth Rate,[3]; [14],1
same,Growth Rate,[3]; [15],0
same,Growth Rate,[3]; [16],1
same,Growth Rate,[3]; [17],0
